Results on 55 compounds are retold here after ChEMBL document CHEMBL3286338, “SAR studies on hydropentalene derivatives--Important core units of biologically active tetramic acid macrolactams and ptychanolides” (Bioorg Med Chem, 2014).

Assay [1] relates to L929. Put plainly: Antiproliferative activity against mouse L929 cells by MTT assay. Type of assay: functional, cell-based. In a few lines:
(§1)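 Cells kept in supplier-recommended media at 37 °C, 10% CO2. Serial dilutions added to a cell suspension (50,000 per mL) and incubated 5 d alongside blank and solvent controls. MTT then added to 0.5 mg mL^-1 final for 2 h, and formazan precipitate collected by centrifugation. Run as two parallel experiments; activity taken as mean relative to controls set at 100%.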
On the technique in general: Formazan colour is commonly taken as a measure of viable cells.

A short description of assay [2]: Antiproliferative activity against human KB-3-1 cells by MTT assay. Type of assay: functional, cell-based. In a few lines: as §1
Assay [3] concerns L929. Put plainly: Effect on microtubule polymerization in mouse L929 cells at 3 ng/ml by impedance profiling. In kind it is cell-based. In a few lines: (§2)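 L-929 mouse fibroblasts were cultured at 37 °C and 10% CO₂ in supplier-recommended medium. Cells were exposed to compound, with methanol-only controls, and impedance was recorded over time. The time-dependent impedance curves served as a mode-of-action fingerprint and were compared statistically, by cluster analysis, with curves from a panel of reference compounds, including microtubule-interfering agents.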

For assay [4], the system named is L929. Put plainly: Effect on spindle formation in mouse L929 cells at 3 ng/ml by impedance profiling. Type of assay: cell-based. In a few lines: as §2

The IC50 is the point on the concentration scale where inhibition reaches its midpoint. Low values mean inhibition by little substance, high ones a need for much substance.

Each structure is given as a SMILES string. Active and inactive are the calls of the source. The calls are words filed in the database; no cut-off is given here.

Consider `C=CC[C@@H]1[C@H]2C/C(=N\NS(=O)(=O)c3ccc(C)cc3)[C@H](C)[C@H]2C[C@H]1O[Si](c1ccccc1)(c1ccccc1)C(C)(C)C`, for which the half-maximal inhibitory concentration (IC50) in the assay with L929 [1] is 20 µM; in assay [2] it was 13.3 µM.
Taken in the same sequence, the figures for `CC(C)(C)[Si](O[C@H]1C[C@H]2CC(=O)C[C@H]2C1)(c1ccccc1)c1ccccc1` were above 40 mg/L and above 40 mg/L.
In the assay on L929 [1], `CC(C)(C)[Si](O[C@H]1[C@H]2CCC3(OCCO3)[C@H]2C[C@@H]1O)(c1ccccc1)c1ccccc1` showed an IC50 of 38.8 µM.
With `CCC(=O)O[C@@H]1C[C@@H]2CC3(C[C@@H]2C1)OCC(C)(C)CO3`, the half-maximal inhibitory concentration (IC50) (in the assay on L929 [1]; in assay [2]) was above 142 µM each time.
For the compound `C=CC[C@@H]1[C@H]2C=C[C@H](C)[C@H]2C[C@H]1O[Si](c1ccccc1)(c1ccccc1)C(C)(C)C`, the half-inhibitory concentration (IC50) was 20.4 µM with L929 [1] and above 96 µM in assay [2].
The corresponding values for `BrC1C[C@H]2[C@H](CC(Br)C23OCCO3)C12CCCC2` (stereo partly drawn) are above 40 mg/L and above 40 mg/L.
The corresponding values for `O=C1C[C@@H]2C[C@H](O)C[C@@H]2C1` are above 40 mg/L and above 40 mg/L.
`C[C@@H]1[C@H]2CC(=O)[C@H](C)[C@H]2C[C@H]1O[Si](c1ccccc1)(c1ccccc1)C(C)(C)C`: the IC50 was found to be 7.4 µM with L929 [1] and 15.2 µM in assay [2].
For `CC(C)=CC[C@H]1C(=O)C[C@@H]2[C@@H](C)[C@H](O[Si](c3ccccc3)(c3ccccc3)C(C)(C)C)C[C@@H]21`, the concentration for half-maximal inhibition (IC50) came out at 23.9 µM with L929 [1] and 28.2 µM in assay [2].
As to `CCCC(=O)OCN(C(=O)[C@@H](NC(=O)[C@H]1CCCCN1C)[C@@H](C)CC)[C@H](C[C@@H](OC(C)=O)c1nc(C(=O)N[C@@H](Cc2ccc(O)cc2)C[C@H](C)C(=O)O)cs1)C(C)C`, the result with L929 [3] and in the assay on L929 [4] was Active.
Take `CC(C)[Si](OC1CCCC1)(C(C)C)C(C)C`: the half-maximal inhibitory concentration (IC50) in the assay with L929 [1] amounted to 111 µM; in assay [2], 124 µM.
Taken in the same sequence, the figures for `C=CC[C@@H]1[C@H]2CC(=O)[C@H](CC=C)[C@H]2C[C@H]1O` were above 40 mg/L and above 40 mg/L.
Taken in the same sequence, the figures for `CC(C)(C)[Si](OC1CCCCCC1)(c1ccccc1)c1ccccc1` were 40 mg/L and 6.2 mg/L.
The corresponding values for `C=CC[C@H]1C(=O)C[C@@H]2[C@@H](C)[C@H](O[Si](c3ccccc3)(c3ccccc3)C(C)(C)C)C[C@@H]21` are 17.8 µM and 6.9 µM.
With `CC(C)(C)[Si](OC1CCCCC1)(c1ccccc1)c1ccccc1`, the IC50 in the assay with L929 [1] was 40 mg/L; in assay [2], 7.5 mg/L.
Regarding `C[C@@H]1[C@@H]2[C@@H](CC(=O)[C@H]2C)C[C@H]1O[Si](c1ccccc1)(c1ccccc1)C(C)(C)C`, the IC50 with L929 [1] is 14.8 µM; in assay [2], 7.4 µM.
`C[C@H]1[C@H](O[Si](c2ccccc2)(c2ccccc2)C(C)(C)C)C[C@]2(C)CC(=O)C[C@]12C` returned an IC50 with L929 [1] of 14.3 µM.
For `CC1(C)COC2(CC[C@@H]3[C@@H](O)[C@H](O)C[C@@H]32)OC1`, the IC50 (in the assay on L929 [1]; in assay [2]) was above 40 mg/L in each case.
`CC1(C)COC2(C[C@H]3C[C@@H](CO)C[C@H]3C2)OC1`: the IC50 (with L929 [1]; in assay [2]) was above 40 mg/L throughout.
On to `C#CC(=O)O[C@H]1C[C@@H]2C[C@H](O[Si](c3ccccc3)(c3ccccc3)C(C)(C)C)C[C@@H]2C1`, for which, in the assay with L929 [1], half-maximal inhibition (IC50) was put at 9.3 µM.
Turning to `CC(C)(C)[Si](C)(C)OC1CCCC2C1C(=O)[C@H]1CC(Br)C3(OCCO3)[C@@H]21` (stereo partly drawn), the IC50 in the assay on L929 [1] is 32 mg/L; in assay [2], above 40 mg/L.
`C1COC2(CC[C@@H]3[C@H]4O[C@H]4C[C@@H]32)O1` came in with an IC50 in the assay with L929 [1] above 40 mg/L.
For `Cc1ccc(S(=O)(=O)N/N=C2/C[C@@H]3CC4(C[C@@H]3C2)OCC(C)(C)CO4)cc1`, the IC50 (in the assay with L929 [1]; in assay [2]) was above 40 mg/L each time.
Take `C=CCC[C@H]1CC(=O)[C@@H]2C=CC(=O)[C@H]12` (racemic): the IC50 in the assay on L929 [1] turned out to be 20 µM; in assay [2], 16.3 µM.
Take `Cc1cc(C)c(O[C@@H]2C[C@@H]3CC4(C[C@@H]3C2)OCC(C)(C)CO4)c(C)c1`: the IC50 (in the assay with L929 [1]; in assay [2]) was above 40 mg/L each time.
Turning to `C=CC[C@@H]1[C@@H]2[C@@H](CC(=O)[C@H]2C)C[C@H]1O[Si](c1ccccc1)(c1ccccc1)C(C)(C)C`, the IC50 in the assay on L929 [1] stood at 16.2 µM; in assay [2], 20.3 µM.
Taken in the same sequence, the figures for `CC(C)(C)[Si](C)(C)OC1CCCC1` were above 200 µM and above 200 µM.
`C=CC[C@@H]1[C@@H]2[C@H](C[C@H]1O[Si](c1ccccc1)(c1ccccc1)C(C)(C)C)[C@@H](C)C(=O)[C@H]2C`: the figures for the IC50 (in the assay with L929 [1]; in assay [2]) were 5.8 mg/L and 7.9 mg/L, respectively.
As for `O=CCCCC1CC(=O)[C@H]2[C@@H]1CCC21OCCO1` (stereo partly drawn), the IC50 (in the assay on L929 [1]; in assay [2]) was above 40 mg/L in each case.
In the case of `CC1(C)COC2(C[C@H]3C[C@H](O)C[C@H]3C2)OC1`, the 50% inhibitory concentration (IC50) (with L929 [1]; in assay [2]) was above 40 mg/L throughout.
As for `C=CCC[C@H]1CC2(OCCO2)[C@@H]2C=CC(=O)[C@H]12` (racemic), the IC50 turned out to be 25.6 µM in the assay on L929 [1] and 32 µM in assay [2].
As to `C[C@H]1[C@H](O[Si](c2ccccc2)(c2ccccc2)C(C)(C)C)C[C@]2(C)CC3(C[C@]12C)OCC(C)(C)CO3`, the IC50 with L929 [1] was determined as 15.8 µM.
As for `O[C@@H]1[C@H]2CCC3(OCCO3)[C@H]2C[C@@H]1O`, the IC50 (with L929 [1]; in assay [2]) was above 40 mg/L throughout.
As for `O=C1CC[C@H]2[C@@H]1CCC21OCCO1`, the concentration for half-maximal inhibition (IC50) (in the assay on L929 [1]; in assay [2]) was above 40 mg/L throughout.
As to `CC(C)=CC[C@@H]1C(=O)C[C@H]2C[C@@H](O[Si](c3ccccc3)(c3ccccc3)C(C)(C)C)[C@H](C)[C@H]21`, the IC50 with L929 [1] worked out at 5.6 µM; in assay [2], 21.7 µM.
The corresponding values for `CC1(C)COC2(C[C@@H]3CC4OC4[C@@H]3C2)OC1` (stereo partly drawn) are above 40 mg/L and above 40 mg/L.
`C[C@H]1C(=O)C[C@]2(C)CC3(C[C@]12C)OCC(C)(C)CO3` registered a concentration for half-maximal inhibition (IC50) in the assay on L929 [1] above 150 µM.
As for `C=CC[C@@H]1[C@H]2[C@H](C)C=C[C@H]2C[C@H]1O[Si](c1ccccc1)(c1ccccc1)C(C)(C)C`, the 50% inhibitory concentration (IC50) with L929 [1] is 7.2 µM; in assay [2], above 96 µM.
As to `O=C1C=C(CCCCOCc2ccccc2)[C@H]2CCC3(OCCO3)[C@@H]12`, the IC50 (in the assay on L929 [1]; in assay [2]) was above 40 mg/L throughout.
On to `C[C@H]1[C@H](O)C[C@]2(C)CC3(C[C@]12C)OCC(C)(C)CO3`, for which the 50% inhibitory concentration (IC50) in the assay on L929 [1] was above 150 µM.
In the case of `C=CC[C@@H]1[C@@H]2[C@@H](CC(=O)[C@H]2CC=C)C[C@H]1O`, the IC50 (in the assay with L929 [1]; in assay [2]) was above 40 mg/L in each case.
In the assay with L929 [1], `CC(C)(C)[Si](O[C@@H]1[C@H]2CCC3(OCCO3)[C@H]2C[C@H]1O)(c1ccccc1)c1ccccc1` displayed a 50% inhibitory concentration (IC50) of 41 µM.
Consider `CC1(C)COC2(C[C@@H]3CC=C[C@@H]3C2)OC1`, for which the IC50 (in the assay on L929 [1]; in assay [2]) was above 40 mg/L each time.
With `C=CC[C@@H]1[C@H]2CC(=O)[C@H](C)[C@H]2C[C@H]1O[Si](c1ccccc1)(c1ccccc1)C(C)(C)C`, the half-inhibitory concentration (IC50) worked out at 32.4 µM in the assay with L929 [1] and 16 µM in assay [2].
For the compound `C[C@@H]1[C@H](O)C[C@]2(C)CC3(C[C@]12C)OCC(C)(C)CO3`, the IC50 in the assay on L929 [1] was above 150 µM.
Still for that read-out and setting: in the case of `CC(C)(C)[Si](OC1CCCC1)(c1ccccc1)c1ccccc1` it was 61.6 µM.
In the case of `O=C1C2C(O)CCCC2[C@H]2[C@@H]1CC(Br)C21OCCO1` (stereo partly drawn), the half-inhibitory concentration (IC50) in the assay with L929 [1] is 22 mg/L; in assay [2], 10 mg/L.
The corresponding values for `C=C1C[C@@H]2CC3(C[C@@H]2C1)OCC(C)(C)CO3` are above 40 mg/L and above 40 mg/L.
The corresponding values for `C=CC[C@@H]1[C@@H]2[C@@H](C/C(=N/NS(=O)(=O)c3ccc(C)cc3)[C@H]2C)C[C@H]1O[Si](c1ccccc1)(c1ccccc1)C(C)(C)C` are above 67 µM and 12.5 µM.
With `C=CC[C@@H]1C(=O)C[C@H]2C[C@@H](O[Si](c3ccccc3)(c3ccccc3)C(C)(C)C)[C@H](C)[C@H]21`, the IC50 in the assay with L929 [1] was 5.1 µM; in assay [2] it was 16.2 µM.
The corresponding values for `O=C1CC(CCCCO)[C@H]2CCC3(OCCO3)[C@@H]12` (stereo partly drawn) are above 40 mg/L and above 40 mg/L.
`C[C@@H]1[C@H](O[Si](c2ccccc2)(c2ccccc2)C(C)(C)C)C[C@]2(C)CC(=O)C[C@]12C` displayed an IC50 in the assay with L929 [1] of 35.7 µM.
The same measure, in the same setting: in the case of `C[C@@H]1[C@H](O[Si](c2ccccc2)(c2ccccc2)C(C)(C)C)C[C@]2(C)CC3(C[C@]12C)OCC(C)(C)CO3` it was 11.8 µM.
In the case of `CC(C)(C)[Si](C)(C)OC1CCCC2C1C(O)[C@H]1CC(Br)C3(OCCO3)[C@@H]21` (stereo partly drawn), the IC50 was determined as 15 mg/L in the assay on L929 [1] and 14 mg/L in assay [2].
Turning to `O=C1C[C@@H]2C[C@@H](O)C[C@@H]2C1`, the IC50 (in the assay with L929 [1]; in assay [2]) was above 40 mg/L each time.
